From ChEMBL document CHEMBL3526146, “In vitro and in vivo metabolism and pharmacokinetics of BMS-562086, a potent and orally bioavailable corticotropin-releasing factor-1 receptor antagonist” (Drug Metab Dispos, 2012) come the findings set out here.

The test system of one data set is Serum. Put plainly: Metabolic stability in rat serum after 3 hrs by equilibrium dialysis. The format is ADME, cell-free. The method in brief:
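Stability assessed in the serum samples from the equilibrium-dialysis setup: compound at final 12.8, 25.6 and 38.5 µM, dialysed against 134 mM phosphate buffer, pH 7.4, at 37°C with rotation at 20 rpm. Samples monitored for degradants over the 3-h incubation.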

The test system of data set [1] is Liver microsome. Put plainly: Drug metabolism in rat liver microsomes assessed as DPH-124921 metabolite level at 100 uM after 1 hr in presence of NADPH. The format is ADME. The method in brief:
(§1)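 Liver microsomes (1 mg/ml protein) in 100 mM phosphate buffer with 100 µM test compound. Reaction started by adding NADPH (1 mM), then run at 37°C for 1 h in a shaking water bath, in duplicate. Controls lacked microsomal protein or NADPH; 7-ethoxycoumarin (100 µM) was the positive control. Metabolites identified by LC/MS/MS.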

Data set [2] can be described thus: Drug metabolism in cynomolgus monkey cryopreserved hepatocytes assessed as decrease of compound level at 25 uM after 3 hrs by HPLC analysis. The data set is classed as ADME, cell-based, Macaca fascicularis, Hepatocyte. The conditions noted are these: read-out: Drug metabolism. The method in brief:
(§2)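 Mouse, rat, dog, monkey and human hepatocytes (trypan blue viability checked) at 1.0×10^6 cells/ml in Krebs-Henseleit buffer were incubated with 25 µM compound, in duplicate. Conditions were 37°C, 95/5 O2/CO2, orbital shaking, 3 h. 7-Ethoxycoumarin and 7-hydroxycoumarin (100 µM) served as positive controls, with a cell-free negative control. Reactions were quenched with ice-cold acetonitrile, then sonicated and centrifuged; supernatants were analysed by LC/MS/MS.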

The nature of data set [3]: Drug metabolism in cynomolgus monkey cryopreserved hepatocytes assessed as 7-hydroxycoumarin formation at 25 uM after 3 hrs by HPLC analysis. The format is ADME, cell-based, Macaca fascicularis, Hepatocyte.
The nature of data set [4]: Drug metabolism in cynomolgus monkey cryopreserved hepatocytes assessed as […] at 25 uM after 3 hrs by HPLC analysis. The data set is classed as ADME, cell-based, Macaca fascicularis, Hepatocyte.
Data set [5] is described as follows: Drug metabolism in mouse liver microsomes assessed as DPH-123554 metabolite level at 100 uM after 1 hr in presence of NADPH. The format is ADME. The method in brief: as §1
Data set [6] is described as follows: Drug metabolism in mouse hepatocytes assessed as DPH-123554 metabolite level at 25 uM after 3 hrs by LC-MS/MS analysis. The format is ADME, cell-based, Hepatocyte. The method in brief:
(§3)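 Hepatocytes checked for viability by trypan blue exclusion, then diluted in Krebs-Henseleit buffer to 1.0 × 10^6 cells/ml. Incubated in duplicate with 25 µM compound at 37°C for 3 h on an orbital shaker (80 rpm) under 95/5 O2/CO2. Negative control had no cells. Stopped with ice-cold acetonitrile, sonicated, centrifuged; supernatant analysed by LC/MS/MS.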

Data set [7] in a line: Drug metabolism in mouse liver microsomes assessed as DPH-124921 metabolite level at 100 uM after 1 hr in presence of NADPH. The format is ADME. The method in brief:
as §1

Data set [8] is described as follows: Drug metabolism in mouse liver microsomes at 100 uM after 1 hr in presence of NADPH. The format is ADME. The method in brief: as §1
Data set [9] is described as follows: Cmax in chimpanzee at 1 mg/kg, po. The format is ADME, organism-based, Pan troglodytes. To be noted: in vivo. Set-up: dose 1 mg/kg, route oral. The method in brief: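 Two fasted male chimpanzees (58, 72 kg) received 1 mg/kg orally as a suspension in 0.5% methylcellulose/orange drink with 1% Tween 80 (1:1). Blood was sampled 0-96 h post-dose. Plasma was assayed by validated LC/MS/MS (LLOQ 1.00 ng/ml). Noncompartmental analysis gave AUC(INF) by the mixed log-linear trapezoidal method, with Cmax observed directly; values are mean (min, max).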

Data set [10] is described as follows: Drug metabolism in mouse liver microsomes assessed as BMS-572273 metabolite level at 100 uM after 1 hr in presence of NADPH. The data set is classed as ADME. The method in brief:
as §1

Data set [11] is described as follows: Drug metabolism in rat hepatocytes assessed as 7-hydroxycoumarin formation at 25 uM after 3 hrs by HPLC analysis. The format is ADME, cell-based, Hepatocyte.
Data set [12] concerns Liver microsome. Put plainly: Detection of compound level in human liver microsomes treated with 100 uM of BMS-562086 after 1 hr by LC-MS/MS analysis.
The next data set concerns Hepatocyte. Put plainly: Detection of compound level in mouse hepatocytes treated with 25 uM of BMS-562086 after 3 hrs by LC-MS/MS analysis. The data set is classed as ADME, cell-based. The method in brief: as §2
The nature of data set [13]: Drug metabolism in cynomolgus monkey cryopreserved hepatocytes assessed as DPH-123554 metabolite level at 25 uM after 3 hrs by LC-MS/MS analysis. The data set is classed as ADME, cell-based, Macaca fascicularis, Hepatocyte. The method in brief:
as §2

Data set [14] can be described thus: Detection of compound level in cynomolgus monkey liver microsomes treated with 100 uM of BMS-562086 after 1 hr by LC-MS/MS analysis.
Data set [15] in a line: Drug metabolism in human cryopreserved hepatocytes assessed as BMS-572273 metabolite level at 25 uM after 3 hrs by LC-MS/MS analysis. The format is ADME, cell-based, Hepatocyte. The method in brief:
as §3

Data set [16] can be described thus: Drug metabolism in human cryopreserved hepatocytes assessed as decrease of compound level at 25 uM after 3 hrs by HPLC analysis. The data set is classed as ADME, cell-based, Hepatocyte. The conditions noted are these: read-out: Drug metabolism.
The nature of data set [17]: Drug metabolism in cynomolgus monkey cryopreserved hepatocytes at 25 uM after 3 hrs by LC-MS/MS analysis. The data set is classed as ADME, cell-based, Macaca fascicularis, Hepatocyte. The method in brief:
as §2

Data set [18] can be described thus: Drug metabolism in cynomolgus monkey liver microsomes assessed as DPH-124921 metabolite level at 100 uM after 1 hr in presence of NADPH. The data set is classed as ADME, Macaca fascicularis. The method in brief: (§4)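 Mouse, rat, dog, monkey and human liver microsomes (1 mg/ml protein) were incubated with 100 µM compound in 100 mM phosphate buffer. Reactions were started with 1 mM NADPH and run 1 h at 37°C in duplicate. Controls lacked protein or NADPH, plus a 7-ethoxycoumarin (100 µM) positive control. Metabolites were identified by LC/MS/MS.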

The nature of data set [19]: Drug metabolism in mouse hepatocytes assessed as 7-hydroxycoumarin formation at 25 uM after 3 hrs by HPLC analysis. The format is ADME, cell-based, Hepatocyte.
In data set [20] the test system is Liver microsome. In words: Drug metabolism in rat liver microsomes at 100 uM after 1 hr in presence of NADPH. The data set is classed as ADME. The method in brief:
as §1

The test system of data set [21] is Liver microsome. In words: Drug metabolism in dog liver microsomes assessed as BMS-572273 metabolite level at 100 uM after 1 hr in presence of NADPH. The data set is classed as ADME, Canis lupus familiaris. The method in brief: as §4
Data set [22] can be described thus: Tmax in beagle dog at 5 mg/kg, po. The conditions noted are these: in vivo. The format is ADME, organism-based, Canis lupus familiaris. Set-up: dose 5 mg/kg, route oral. The method in brief: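 Male beagles (n=3, 10.1-12.7 kg) in one-way crossover, one-week washout after IV leg; fasted ~15 h before and 4 h after dosing. Single gavage 5 mg/kg in 0.5% aqueous methylcellulose. Plasma sampled 0-96 h, parent measured by validated LC/MS/MS (1.00-1000 ng/ml). Noncompartmental analysis; Tmax taken from observed data.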

A short description of data set [23]: Drug metabolism in cynomolgus monkey cryopreserved hepatocytes assessed as BMS-572273 metabolite level at 25 uM after 3 hrs by LC-MS/MS analysis. The format is ADME, cell-based, Macaca fascicularis, Hepatocyte. The method in brief: as §2
Data set [24] is described as follows: Drug metabolism in mouse hepatocytes assessed as at 25 uM after 3 hrs by HPLC analysis.
Data set [25] in a line: Drug metabolism in bile duct-cannulated Sprague-Dawley rat urine assessed as DPH-123554 metabolite level at 30 mg/kg, po after 12 hrs by LC-MS/MS analysis. The format is ADME, organism-based. Set-up: dose 30 mg/kg, route oral. To be noted: in vivo. The method in brief: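 Male bile-duct-cannulated Sprague-Dawley rats (n=3), fasted overnight, received 30 mg/kg by gavage in 0.5% methylcellulose. Urine and bile were collected 0-12 h and pooled by equal percentage weight across animals, then centrifuged. Supernatants were profiled by LC/MS/MS. Bile was also treated with β-glucuronidase in pH 4.8 acetate buffer, 37°C, 16 h.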

In the case of `CC[C@@H](C)Nc1nc(C)nc2c(-c3ccc(OC)nc3C)c(C)nn12` [PEXACERFONT], the Stability result in the data set on Serum is recorded as “Stable”. In addition, the Drug metabolism result (with Liver microsome [1]; in [3]; in data set [4]; in [5]; in [6]; in data set [7]) was “metabolite_detected” each time. Besides, the Drug metabolism result (in [8]; in data set [10]; in [11]; with Liver microsome [12]; in the data set on Hepatocyte; in [13]) was “metabolite_detected” in each case. Also, the Drug metabolism result (in data set [14]; in data set [15]; in data set [17]; in [18]; in data set [19]; in the data set with Liver microsome [20]) was “metabolite_detected” in each case. Besides, the Drug metabolism entry (in the data set on Liver microsome [21]; in data set [23]; in data set [24]) was “metabolite_detected” throughout. Also, the metabolised at 3 h, 25 µM in [2] amounted to 83%; in data set [16], 40%. Also, the peak level in [9] (Cmax) was 1070 nM. The Tmax in [22] stood at 45 min.

On to `COc1ccc(-c2c(C)nn3c(O)nc(C)nc23)c(C)n1`, for which the Drug metabolism result (with Liver microsome [1]; in data set [5]; in data set [6]; in data set [7]; in data set [8]; in data set [10]) was “metabolite_detected” throughout. The Drug metabolism entry (in the data set on Liver microsome [12]; in the data set with Hepatocyte; in [13]; in data set [14]; in [15]; in [17]) was “metabolite_detected” throughout. Also, the Drug metabolism entry (in data set [18]; with Liver microsome [20]; with Liver microsome [21]; in data set [23]) was “metabolite_detected” in each case.

Consider `COc1ccc(-c2c(C)nn3c(N)nc(C)nc23)c(C)n1`, for which the Drug metabolism entry (in the data set with Liver microsome [1]; in [5]; in [6]; in [7]; in data set [8]; in [10]) was “metabolite_detected” each time. The Drug metabolism entry (in the data set on Liver microsome [12]; with Hepatocyte; in [13]; in [14]; in data set [15]; in data set [17]) was “metabolite_detected” each time. The Drug metabolism result (in [18]; with Liver microsome [20]; with Liver microsome [21]; in [23]) was “metabolite_detected” throughout.

In the case of `CC[C@@H](C)Nc1nc(C)nc2c(-c3ccc(O)nc3C)c(C)nn12`, the Drug metabolism result (with Liver microsome [1]; in data set [5]; in [6]; in data set [7]; in data set [8]; in [10]) was “metabolite_detected” throughout. In addition, the Drug metabolism result (in the data set with Liver microsome [12]; in the data set with Hepatocyte; in data set [13]; in [14]; in data set [15]; in data set [17]) was “metabolite_detected” throughout. Also, the Drug metabolism entry (in [25]; in data set [18]; in the data set with Liver microsome [20]; in the data set on Liver microsome [21]; in [23]) was “metabolite_detected” in each case.
